Most compounds without a hit are left out; they make up all but 2.2% or so of the library.
HCT116 PTEN-null – suppresses growth of cells with PTEN deletion; HCT116 PTEN-null viability, CellTiter-Glo, 60 h; active compounds read low; viability, % at 10 µM; 140,000 tested, 1.2% active; AID 827;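 active = viability at or below a set limit, 4 SD under the median of all tested compounds, cut at about 3.7% in these data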;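 note: PTEN knockout HCT116 line with beta catenin targeted HCT116 as companion control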
Dynein cargo inh – blocks dynein driven cargo transport along microtubules; 3617.4 mouse cells, GR-EGFP nuclear translocation imaging; test concentration mostly 20 µM; stimulated with dexamethasone, 1 µM; active compounds read low; z-score, hits read low; 220,000 tested, 0.47% active;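 active = plate z-score of nuclear minus cytoplasmic receptor signal below a set negative limit, without overly bright fluorescence or cell loss, cut at about -3.5 in these data, passing the limit was not always enough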;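 note: z-score of nuclear minus cytoplasmic ring GR-EGFP intensity difference per well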
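medium = tetracycline-free induction medium containing charcoal-stripped FBS | also added = 1.0 µM final dexamethasone stimulus | schedule = 48 h induction, 1 h compound, 30 min dex at 37 °C | technique = fixed, Hoechst-stained cells imaged at 10x for EGFP | measure = GR-EGFP nuclear translocation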
bCat KO growth – beta-catenin-lacking colon tumor cell growth suppression. 140,000 tested, 1.5% active. HCT116 beta-catenin knockout viability, CellTiter-Glo, 60 h; active compounds read low. viability, % at 10 µM;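 active = viability at or under a set limit, the compound median less 4 SD, cut at about 6% in these data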;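 note: 0% = Hyamine 1622 control at 20 µM and 100% = untreated cell control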
Autophagy mod – modulators of autophagy; AID 463193; calls only at 10 µM (by protocol); 190,000 tested, 0.98% active; MEF GFP-LC3 puncta imaging; test concentration mostly 10 µM;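 active = percentage of spot-positive cells more than 3 SD above its plate mean, without a fluorescence outlier flag or 80% toxicity; inconclusive = no clear call, values can overlap the other calls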;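 note: spot-positive cell cutoff set from DMSO-treated cells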
sdo1 growth – sdo1-depleted yeast growth rescue; S. cerevisiae sdo1-depleted JHY4D growth rescue, OD600 30 h; active compounds read high; pdr5 snq2 efflux-pump mutant strain; z-score at 10 µM; 140,000 tested, 0.21% active; AID 817;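 active = z-score above 3 at both the 24 hr and the 30 hr optical density reads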;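 note: z-score against mean and SD of all compound wells on the same plate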
* = called active by the depositor; i = inactive; ? = inconclusive; / = no result given; + = active, no number.

SMILES	HCT116 PTEN-null	Dynein cargo inh	bCat KO growth	Autophagy mod	sdo1 growth
CC(=O)N1C(=O)N(C(C)=O)C2C1N(C)C(=O)N2C(C)=O (centres undefined)	/	-0.046	/	i	/
O=C(c1ccco1)N1CCN(C(=O)c2nn3cccnc3c2Cl)CC1	98	-0.083	99	i	1.6
Cc1cc([N+](=O)[O-])nn1CCCC(=O)NC1CCCCC1	/	-1	/	i	/
Cc1cc(NC(=O)CSc2nc3c(sc4ccccc43)c(=O)n2CCc2ccccc2)n[nH]1	90	0.92	95	i	-0.45
O=S(=O)(Nc1cc2nc3ccccc3nc2n1Cc1ccccc1)c1ccc(Cl)cc1	76	-0.88	86	+	-0.24
CCOC(=O)c1sc(NC(=S)NC(=O)c2ccccc2)c(C(=O)OCC)c1C	52	0.25	52	+	-0.89
COC(=O)Nc1nc(-c2ccccc2)c(C(=O)c2ccc(Cl)cc2)s1	14	0.8	12	i	0.41
CC(C)CC(=O)/C(=C\c1ccc(Cl)cc1Cl)n1cncn1	1.3*	-3	1.6*	i	-2
CCOC(=O)c1sc(NC(=O)CSc2nc(C)cc(C)n2)c(C#N)c1C	83	-1.1	91	i	-1.1
Cn1c(=O)c2c(ncn2CC(=O)N/N=C/C(Br)=C/c2ccccc2)n(C)c1=O	2.6*	-0.094	2.4*	i	1.1
N=c1n(CC(=O)c2ccc([N+](=O)[O-])cc2)c2ccccc2n1Cc1ccccc1	1.8*	-1.1	1.7*	i	-1.4
Cc1ccc(Nc2nc(Nc3ccc(C)cc3)nc(SC3=NCCS3)n2)cc1	3.5*	-0.99	4.2*	i	-1.7
Cc1cc(N2CCCCC2)nc(NCc2ccccc2)n1	8	-1.3	6.0*	i	-0.41
CC(C)c1ccccc1NC(=O)COC(=O)/C=C/c1cccc([N+](=O)[O-])c1	86	-0.39	89	i	0.65
C=CCn1c(=O)c2ccccc2n2c(SCC(=O)/C(C#N)=C(\C)N)nnc12	97	-0.38	92	i	0.43
CCCCN(C(=O)c1cc2ccccc2o1)c1c(N)n(CCC)c(=O)[nH]c1=O	84	-0.81	95	i	1.8
CCc1cc(C(=O)N=Nc2c(O)[nH]c3ccc([N+](=O)[O-])cc23)c2ccccc2n1	84	0.19	90	i	0.57
O=C(Nc1ccc(C(=O)N2CCOCC2)cc1)c1cnn2c(C(F)F)cc(-c3ccccc3)nc12	/	-0.47	/	i	/
[O-][n+]1onc2c1CCc1c-2nn(-c2ccccc2Cl)[n+]1[O-]	2.0*	-2.2	2.5*	i	0.19
O=C(Nc1ccccc1)/C(=C1\CCCN1)[N+](=O)[O-]	/	-0.42	/	i	/
COc1ccc(-n2nnnc2-c2cccc(OC)c2)cc1	19	-0.88	19	+	-0.86
Cc1nc2ccc([N+](=O)[O-])cc2nc1C	/	3.2	/	i	/
COc1ccccc1N1CCN(C(=O)c2ccc(Cl)c(S(=O)(=O)NCc3ccco3)c2)CC1	29	-0.31	28	+	-0.37
CCOc1ccc(C2/C(=C(/O)c3ccccc3)C(=O)C(=O)N2CCCN(C)C)cc1OC (centres undefined)	/	2	/	i	/
c1ccc(OCc2nc3c4c(ncn3n2)-c2ccccc2CC42CCCC2)cc1	66	-0.79	69	i	-0.4
SMILES	HCT116 PTEN-null	Dynein cargo inh	bCat KO growth	Autophagy mod	sdo1 growth
CCOC(=O)c1sc(NC(=S)NC(=O)c2ccccc2Cl)c(C(=O)OCC)c1C	76	1	56	i	-0.21
N#Cc1c(NCCN)nc(NCc2ccccc2)c2c1CCN(Cc1ccccc1)C2	/	0.8	/	+	/
COc1ccc(NC(=O)c2ccccn2)cc1	82	-0.59	85	i	1.1
CC(C)[C@H](NC(=O)NCCc1ccc(F)cc1)C(=O)O	12	-0.7	11	i	-0.15
CCOc1cc(C(=S)N2CCCC2)ccc1OCC(=O)Nc1c(C)cc(C)cc1C	59	/	77	i	1
O=C(Nc1ccc(Cl)cc1)Nc1ccc(N2CCCC2)c(S(=O)(=O)Nc2ccccc2Cl)c1	1.8*	-0.34	1.9*	i	-0.46
N=c1c2c(ncn1Cc1ccco1)Oc1cc(O)ccc1C2c1ccccc1 (centres undefined)	/	-0.63	/	/	/
Cc1nc2cc(C(=O)N3c4ccccc4CC3C)ccc2s1 (centres undefined)	/	0.32	/	i	/
CC1CN(C)C(C)c2c1oc1ccc([N+](=O)[O-])cc21 (centres undefined)	/	-0.31	/	+	/
Cn1c(-c2c(N)n(C3CCCC3)c3nc4ccccc4nc23)nc2ccccc21	72	0.32	76	+	-2.5
COC(=O)c1ccc(NC(=O)Cn2c(-c3nonc3N)nc3ccccc32)cc1	/	0.098	/	i	/
Nc1ccc(/C=C/C(=O)c2ccco2)cc1	69	3.6	69	i	-0.32
COc1cc(C(=O)O/N=C2/C=CC(=O)C(C)=C2C)cc(OC)c1OC	2.5*	-2.1	18	i	-0.43
COCC(C)NC(=O)CSc1nc2ccccc2n1CCc1ccccc1 (centres undefined)	101	0.48	90	i	0.06
Clc1ccc(NC2=NCCCCC2)cc1	93	-0.95	107	i	0.3
Cc1cccn2cc(-c3ccc(S(=O)(=O)N4CCCCC4)cc3)nc12	/	0.19	/	+	/
CCOC(=O)N1CCN(C(=O)C2CCCN(Cc3nc(-c4ccc(Cl)cc4)oc3C)C2)CC1 (centres undefined)	34	-1	24	+	-0.5
Clc1ccc(-c2cn3c(n2)-c2ccccc2C3)cc1Cl	70	-1.2	66	i	-1.2
CCOC(=O)/C=c1\s/c(=C\c2sccc2C)c(=O)n1CC(=O)NCc1ccc(C)cc1	/	-1	/	+	/
Cn1cc([N+](=O)[O-])c(C(=O)Nc2ccc(C(=O)N3CCCCC3)cc2)n1	3.5*	0.0016	4.1*	i	0.7
O=C(CS(=O)(=O)c1ccccc1)N1CCc2ccccc21	/	-0.95	/	i	/
Cc1ccc(C2CCN(C(=S)NC(C)C)C2)cc1 (centres undefined)	/	0.15	/	i	/
CCOC(=O)Cc1csc(NC(=O)C(C)(C)CC)n1	102	1.7	91	i	-0.26
CCCC(=O)NC(c1ccco1)c1cc(Cl)c2cccnc2c1O (centres undefined)	7	1.7	6.0*	i	-1.1
COc1cc(/C=N\Nc2ccc([N+](=O)[O-])cc2)ccc1OCC(=O)Nc1ccc(C)c(C)c1	23	2.5	31	+	0.99
Cc1cc(NC(=S)N(CCCN2CCN(C)CC2)Cc2ccco2)ccc1Cl	/	-0.77	/	+	/
Cc1ccc(C(=O)c2coc3c2C(=O)C(=O)c2ccccc2-3)cc1	1.4*	-0.46	1.8*	i	-2.8

Bioassay records from PubChem BioAssay.
